SKKanGAS inh = S. pyogenes SKKanGAS growth inhibitors in kanamycin, primary screen, streptokinase expression inhibitor project, SKKanGAS strain, BacTiter-Glo luminescence; 6 h; inhibition, % at 7.5 µM; 300,000 compounds, 1.3% hits; AID 1662, 2009;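 active means mean replicate score, as percent of positive control median, at least 50; inconclusive means mean below 50 but one replicate at or above 50; inactive means mean and every replicate below 50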;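 further: strain carries kanamycin resistance gene driven by streptokinase promoter and grows in 40 µg/ml kanamycin; loss of luminescence reflects streptokinase promoter inhibition or plain growth inhibition; 0% = median of DMSO wells and 100% = positive control at its reference dose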
PglD DTNB = C. jejuni PglD acetyltransferase inhibitors, primary screen, biochemical, DTNB colorimetric, single point; purified PglD enzyme, DTNB colorimetric CoA detection; inhibition, % at 12.5 µM; 360,000 compounds, 0.098% hits; AID 602405, 2012; in the data active means inhibition above about 16%, passing the limit was not always enough; inconclusive means no clear call, values can overlap the other calls
Rtt109 HAT inh = inhibitors of C. albicans Rtt109/Vps75 HAT, primary screen, biochemical, ThioGlo CoA-SH fluorescence, plate reader | purified Rtt109/Vps75, 4 h | AID 540336, 2011 | Histone acetyltransferase RTT109 (Candida albicans (strain SC5314 / ATCC MYA-2876)), … | inhibition, % at 34.9 µM | 330,000 compounds, 0.16% hits;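 active means inhibition of at least 50% in every replicate; inconclusive means best replicate reaches 50% inhibition but some replicates fall short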
Target sequence (Q5AAJ8 whole entry, looked up): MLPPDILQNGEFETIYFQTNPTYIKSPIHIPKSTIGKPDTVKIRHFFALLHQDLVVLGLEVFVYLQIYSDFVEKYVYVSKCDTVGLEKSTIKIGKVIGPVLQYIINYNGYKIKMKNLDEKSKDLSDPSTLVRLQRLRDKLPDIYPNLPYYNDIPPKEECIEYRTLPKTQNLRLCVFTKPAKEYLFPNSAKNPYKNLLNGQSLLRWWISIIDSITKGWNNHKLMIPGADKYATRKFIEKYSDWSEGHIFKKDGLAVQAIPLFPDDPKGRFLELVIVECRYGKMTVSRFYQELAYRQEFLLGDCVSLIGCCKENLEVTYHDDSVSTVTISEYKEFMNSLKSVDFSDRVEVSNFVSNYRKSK
PfHsp90 yeast 2 = growth inhibition of PfHsp90-expressing yeast, primary screen, antimalarial PfHsp90 inhibitor project, S. cerevisiae, BacTiter-Glo luminescence, single point, set 2; BacTiter-Glo ATP, 48 h; yeast lacking PDR1 and PDR3 efflux regulators; inhibition, % at 9.4 µM; 310,000 compounds, 0.32% hits; AID 504621, 2011;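 active means every replicate shows inhibition above about 80%, whatever the replicate mean, limit read from the data; inconclusive means mean inhibition reaches the set limit but some replicate falls short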;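 further: 0% = DMSO neutral controls and 100% = 20 µM radicicol positive controls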
FN deposition inh = inhibitors of fibronectin matrix deposition, primary screen, AH1F cells, Alexa488-fibronectin fluorescence, plate reader | AH1F fibroblasts, overnight | inhibition, % at 12.6 µM | 350,000 compounds, 0.086% hits | AID 743247, 2014;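 active means mean inhibition across replicates of 30% or more, regardless of how many single replicates reach that level; inconclusive means mean under 30% yet at least half of replicates reach 30%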;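 further: positive control wells lacked labelled fibronectin entirely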
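Assay system: AH1F fibroblasts assembling fluorescent fibronectin matrix; Amount: 10000 AH1F cells per well; Buffer or medium: DMEM, 2% serum; Probe or stimulus: Alexa488-fibronectin, 24 nM final in well; Doses: single compound dose, delivered by pin transfer; Incubation: 1 h adhesion, overnight exposure; Measured by: fluorescence 485/525 nm; Read-out: fibronectin deposition inhibition.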
CSC inhib = cancer stem cell viability inhibitors, primary screen, luminescence. inhibition, % at 7.5 µM. cancer stem cell-like cells viability. 300,000 compounds, 1.1% hits. AID 2717, 2010; in the data active means inhibition above about 75%; inconclusive means no clear call, values can overlap the other calls; tested in HMLE shEcad cells
* hit, by the source's call. The list is not random: actives were taken first. Their share in the collection is about 1.7%.

O=C(C1CCOCC1)N1CCCC(N2CCN(c3cccc(C(F)(F)F)c3)CC2)C1 (centres undefined) was read as SKKanGAS inh 0, PglD DTNB -1, Rtt109 HAT inh 52*, PfHsp90 yeast 2 -117, FN deposition inh -2 and CSC inhib -2.
For CC(C)(C)c1cc(C(=O)NNc2cc(C(F)(F)F)ccc2Cl)n(Cc2ccccc2)n1 the results were SKKanGAS inh 99*, Rtt109 HAT inh 3, PfHsp90 yeast 2 3, FN deposition inh 1 and CSC inhib 103*.
Screening C[C@H]1CN([C@@H](C)CO)S(=O)(=O)c2ccc(-c3ccccc3F)cc2O[C@@H]1CN(C)C(=O)C1CC1 returned PglD DTNB -4.
Cc1ccc2c(c1)C(=O)CC(c1ccc3c(c1)OCCO3)O2 (centres undefined) was read as SKKanGAS inh 5, PglD DTNB 0, Rtt109 HAT inh -4, PfHsp90 yeast 2 -4, FN deposition inh -4 and CSC inhib 17.
Screening Cc1ccccc1-n1cnc2cc(NCc3cccs3)ccc21 returned SKKanGAS inh 50*, PglD DTNB 13, Rtt109 HAT inh 6, PfHsp90 yeast 2 12, FN deposition inh -6 and CSC inhib 30.
O=C(CSc1ccccn1)N/N=C/c1ccccc1[N+](=O)[O-] was read as SKKanGAS inh -2, Rtt109 HAT inh -14, PfHsp90 yeast 2 -1, FN deposition inh 7 and CSC inhib -1.
Screening COc1cc(Cl)ccc1S(=O)(=O)n1nc(C)cc1C returned SKKanGAS inh 2, PglD DTNB -5, Rtt109 HAT inh -3 and PfHsp90 yeast 2 -14.
Screening COCc1cn(CC[C@H]2CC[C@@H](NC(=O)Cc3cccnc3)[C@H](CO)O2)nn1 returned PglD DTNB -3 and FN deposition inh 4.
O=C(N[C@@H]1CC[C@H](CCn2cc(Cc3ccccc3)nn2)O[C@@H]1CO)c1ccccn1 was read as PglD DTNB -1 and FN deposition inh -6.
Screening CC(=O)NC(c1ccccc1)c1cc([N+](=O)[O-])c2cccnc2c1O (centres undefined) returned SKKanGAS inh 34, PglD DTNB 5, Rtt109 HAT inh 0, PfHsp90 yeast 2 -23, FN deposition inh -7 and CSC inhib 120*.
N#C/C(=C/c1ccc(N2CCCCCC2)o1)c1ccc(Cl)cc1 was read as SKKanGAS inh 33, PglD DTNB -1, Rtt109 HAT inh 24, PfHsp90 yeast 2 104* and CSC inhib 66.
`C[C@H](CO)N1C[C@H](C)[C@@H](CN(C)S(=O)(=O)c2cn(C)cn2)Oc2ccc(NS(C)(=O)=O)cc2CC1=O` gave PglD DTNB -1.
Clc1ccc(/C=N/NC(=Nc2ccccc2)c2ccccn2)c(Cl)c1 was read as SKKanGAS inh 52*, PglD DTNB 1, Rtt109 HAT inh -2, PfHsp90 yeast 2 23 and CSC inhib 5.
For O=C(/C=C/c1ccc(N2CCCCC2)c([N+](=O)[O-])c1)c1ccc(S(=O)(=O)N2CCCC2)cc1 the results were SKKanGAS inh 3, Rtt109 HAT inh -15, PfHsp90 yeast 2 2, FN deposition inh 5 and CSC inhib 29.
Screening COc1ccc(C2=NN(C(=O)COC(=O)c3ccc(S(C)(=O)=O)c([N+](=O)[O-])c3)C(c3ccco3)C2)cc1 (centres undefined) returned Rtt109 HAT inh -1, PfHsp90 yeast 2 -20 and CSC inhib 96*.
Cc1cc(C(=O)Nc2cccc3c2O[C@H](CN(C)Cc2ccncc2)[C@@H](C)CN([C@H](C)CO)C3=O)n(C)n1 was read as PglD DTNB 1.
For Cc1nn(-c2nc3ccccc3[nH]2)c(=O)c2ccccc12 the results were SKKanGAS inh inconclusive, Rtt109 HAT inh -18, PfHsp90 yeast 2 90*, FN deposition inh 17 and CSC inhib 97*.
`CC(=O)N[C@H]1CC[C@H](CC(=O)NCc2ccc(Cl)cc2)O[C@H]1CO` gave PglD DTNB 17*.
Screening CC(C)(C=O)C1=CC(=O)c2ccccc2C1=O returned Rtt109 HAT inh -2, PfHsp90 yeast 2 106*, FN deposition inh -10 and CSC inhib 57.
Screening CC1(C)CC(=O)C2=C(C1)NC(SCC(=O)Nc1ccccc1)=C(C#N)C2c1ccco1 (centres undefined) returned SKKanGAS inh 8, PglD DTNB -11, Rtt109 HAT inh -3, PfHsp90 yeast 2 -3 and CSC inhib -11.
O=C1C(SCCO)=C(SCCO)C(=O)c2ccccc21 was read as PglD DTNB -2, Rtt109 HAT inh -3, PfHsp90 yeast 2 -6, FN deposition inh 43* and CSC inhib 102*.
Cc1noc(C)c1NC(=O)Nc1ccc2c(c1)C(=O)N([C@@H](C)CO)C[C@H](C)[C@H](CN(C)CC1CCCCC1)OCCCC[C@@H](C)O2 was read as PglD DTNB 1.
`CCOc1ccc(NC(=S)NNC(=S)Nc2cccc(C(F)(F)F)c2)cc1` gave SKKanGAS inh 51*, Rtt109 HAT inh 3, PfHsp90 yeast 2 1, FN deposition inh 0 and CSC inhib 34.
For Cc1cc(=O)[nH]c2cc(O)ccc12 the results were SKKanGAS inh -6, PglD DTNB 1, Rtt109 HAT inh 1, PfHsp90 yeast 2 5 and CSC inhib -9.
For COC(=O)c1c(NC(=O)CN(C)CC(=O)Nc2ccc(C)cc2)sc2c1CCC(C)C2 (centres undefined) the results were PglD DTNB -1, Rtt109 HAT inh 1, PfHsp90 yeast 2 -36 and FN deposition inh 4.
For CN(C)CCCNC(=O)[C@H]1[C@H](CO)[C@H]2Cn3c(cccc3=O)[C@@H]1N2CC1CC1 the results were PglD DTNB 3.
`COc1ccc2c(c1)c(CC(=O)Nc1cccc(S(N)(=O)=O)c1)c(C)n2C(=O)c1ccc(Cl)cc1` gave SKKanGAS inh 86*, PglD DTNB 6, Rtt109 HAT inh -3, PfHsp90 yeast 2 13, FN deposition inh 1 and CSC inhib 38.
For Cc1oc(/N=C/c2ccccc2)c(C#N)c1C the results were SKKanGAS inh 2, PglD DTNB 0, Rtt109 HAT inh 2, PfHsp90 yeast 2 -1, FN deposition inh 9 and CSC inhib 99*.

Bioassay records: PubChem BioAssay, Broad Institute
